In the library only some 2% were active in any assay of this set; here they are far more common.
M1 ag – agonists of human M1 muscarinic receptor; P11229; CHO-K1 hM1, Fluo-8 calcium fluorescence, agonist mode; 0% DMSO, 100% acetylcholine EC100; activation, % at 3 µM; 360,000 compounds, 0.33% hits; AID 588814;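 active = activation above the run's mean compound activation plus 3 SD, cut at about 16% in these data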;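 also: peak over basal fluorescence ratio within a 140 s kinetic read after compound addition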
CHRM1 antagonist – human CHRM1 antagonism; CHO-K1 hM1, Fluo-8 calcium fluorescence, ACh EC80 antagonist; inhibition, % at 3 µM; 360,000 compounds, 1.3% hits; AID 588852;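 active = percent inhibition above its own plate's cutoff, namely the mean of that plate's compound wells plus 3 SD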;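 also: peak over basal fluorescence ratio during 140 s after agonist addition; 0% = ACh EC80 plus DMSO and 100% = DMSO alone without agonist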
M5 PAM – CHRM5 positive allosteric modulation | activation, % at 3 µM | CHO-K1 hM5, Fluo-8 calcium, ACh EC20 PAM; 0% = ACh EC20, 100% = ACh EC100 | P08912 | 360,000 compounds, 0.3% hits;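 active = activation above the run cutoff, the mean activation of all test compounds plus 3 SD, cut at about 18% in these data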
Target sequence (P08912 whole entry, looked up): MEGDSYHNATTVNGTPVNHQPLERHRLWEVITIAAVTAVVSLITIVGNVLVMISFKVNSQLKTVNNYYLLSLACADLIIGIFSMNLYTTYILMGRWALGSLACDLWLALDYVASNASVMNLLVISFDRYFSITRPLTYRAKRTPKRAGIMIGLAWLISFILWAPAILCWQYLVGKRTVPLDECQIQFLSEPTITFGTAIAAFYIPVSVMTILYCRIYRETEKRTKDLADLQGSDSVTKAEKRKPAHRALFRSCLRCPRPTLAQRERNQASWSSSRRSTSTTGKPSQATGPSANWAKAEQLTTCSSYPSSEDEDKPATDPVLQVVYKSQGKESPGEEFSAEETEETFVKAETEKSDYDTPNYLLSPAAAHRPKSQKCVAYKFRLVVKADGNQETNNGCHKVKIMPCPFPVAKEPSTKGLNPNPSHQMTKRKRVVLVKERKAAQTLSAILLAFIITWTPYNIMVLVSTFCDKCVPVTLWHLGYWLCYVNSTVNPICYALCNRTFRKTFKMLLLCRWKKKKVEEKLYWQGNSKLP
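Test system: CHO-K1 hM5 cells / Doses: single-point, 3 µM nominal / Times: Post-acetylcholine fluorescence recording 140 s / Technique: Fluo-8 calcium fluorescence / Measure: Max/basal fluorescence ratio as % of EC20–EC100 ACh window / Benchmarks: low control EC20 acetylcholine (0%), high control EC100 acetylcholine (100%) / Replicates: one well per compound, no replicates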
CHRM1 PAM – human CHRM1 positive allosteric modulation | P11229 | CHO-K1 hM1, Fluo-8 calcium fluorescence, ACh EC20; 0% = ACh EC20, 100% = maximal ACh | activation, % at 3 µM | 360,000 compounds, 0.088% hits; in the data active = activation above about 19%, passing the limit was not always enough
CHRM5 antagonist – CHRM5 antagonism in calcium assay; P08912; CHO-hM5 cells, Fluo-8 calcium fluorescence, ACh EC80; inhibition, % at 3 µM; 360,000 compounds, 0.59% hits; AID 624040;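 active = inhibition above a per-plate cutoff, the mean of that plate's test compounds plus 3 SD, cut at about 27% in these data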;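 also: 0% = acetylcholine EC80 with DMSO and 100% = DMSO without agonist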
M5 ag – agonists of human muscarinic M5 receptor (CHRM5); 360,000 compounds, 0.19% hits; P08912; CHO-K1 hM5 cells, Fluo-8 calcium fluorescence; 0% DMSO wells, 100% maximal acetylcholine response; AID 624037; activation, % at 3 µM;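 active = activation above the run's mean over test compounds plus 3 SD, cut at about 23% in these data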;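 also: signal is peak over basal fluorescence ratio across the kinetic read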
Numbers without * were called inactive.

SMILES | M1 ag | CHRM1 antagonist | M5 PAM | CHRM1 PAM | CHRM5 antagonist | M5 ag
O=c1c2cn(Cc3ccccc3)c3ccccc3c-2nn1Cc1ccc(F)cc1Cl | 20* | -9 | 11 | 31* | -2 | 0
CCOC(=O)C1CCCN(C(=O)CCn2nnnc2CN2CCOCC2)C1 (stereo not given) | 32* | 17 | 0 | -13 | 5 | 1
CC(=O)Nc1ccc(NC(=O)C(C)OC(=O)c2oc3ccccc3c2C)cc1 (stereo not given) | -7 | 20 | 7 | -17 | 2 | -3
Cn1c(-c2ccccc2)cnc1NCc1cccc([N+](=O)[O-])c1 | -9 | 36* | -16 | -23 | 6 | -18
CCOC(=O)C1CCN(C(=O)c2cccc(C(=O)N3CCC(C(=O)OCC)CC3)c2)CC1 | 4 | 1 | -5 | -1 | 14 | 2
CC(=O)Nc1ccc(NC(=O)Cc2ccc(S(=O)(=O)N3CCCCC3)cc2)cc1 | -3 | -20 | 3 | 14 | -2 | 0
CCn1cc(CNC(=O)C2CCC(=O)N(Cc3ccccc3F)C2)cn1 (stereo not given) | -6 | -9 | -4 | 6 | 8 | -4
O=C(NNc1ccccc1[N+](=O)[O-])Nc1ccc(Cl)c(Cl)c1 | 12 | 15 | -18 | -5 | 29* | 12
COC(=O)c1c(-c2cccc(OC)c2)csc1N | -4 | -18 | 2 | 8 | -2 | 0
O=c1c2cn(Cc3ccc(F)cc3)c3ccccc3c-2nn1Cc1ccc(F)cc1 | -1 | -7 | -2 | 5 | 5 | -3
Nc1c(C(=O)NCc2ccc3c(c2)OCO3)nnn1Cc1ccc(Br)cc1 | 16* | 0 | 7 | 7 | 5 | 30*
O=C(C1CCN(Cc2ccc(Cl)cc2)CC1)N1CCN(C(c2ccccc2)c2ccccc2)CC1 | -7 | 99* | -19 | -27 | 44* | -8
O=C(N/N=C/c1ccco1)c1cc([N+](=O)[O-])cc([N+](=O)[O-])c1 | -4 | -5 | 6 | 8 | 3 | -2
Clc1ccc(-c2noc(CN3CCCC3)n2)cc1 | -4 | -3 | 0 | -3 | 2 | -3
CCN1CCN(C(=O)CCCn2c(C)c3cnn(-c4ccccc4)c(=O)c3c2C)CC1 | -6 | -20 | 3 | 25* | -4 | -1
C#CCOCCOCCOCCNc1nc(N2CCN(C(=O)CCCCCCCCCCNC(=O)[C@H](CCCCN)n3cc(CCCC(=O)O)nn3)CC2)nc(N2CCN(C(=O)CCCCCCCCCCNC(=O)[C@@H]([C@H](C)O)n3cc(C)nn3)CC2)n1 | 6 | -17 | 2 | 13 | 5 | 7
Cc1ccccc1OCC(=O)OC1CCN(C)CC1 | -6 | 32* | -19 | -18 | 8 | -8
Cc1nccc(-c2cccc(NC(=O)Nc3ccc(Cl)cc3)c2)n1 | 3 | 17 | -30 | -14 | 28* | 8
COc1ccc(C(C)(NC(C)=O)c2nc(-c3ccc(F)c(Cl)c3)cs2)cc1 (stereo not given) | -4 | 6 | -2 | -2 | 4 | 0
CC1=NOC(=O)/C1=C\c1ccc(-c2ccc(Br)cc2)o1 | 5 | 34* | -17 | -1 | 31* | -5
CN1CCCC(OC(=O)c2ccccc2F)C1 (stereo not given) | -10 | 27 | -11 | -14 | 11 | -8
OCc1ccccc1OCCCN1CCC(Cc2ccccc2)CC1 | -9 | 33* | -6 | -20 | 14 | -20
